Data on 31 molecules can be found in ChEMBL document CHEMBL1955756, “Design and synthesis of novel sulfonamide-containing bradykinin hB(2) receptor antagonists. Synthesis and structure-relationships of α,α-tetrahydropyranylglycine” (Bioorg Med Chem, 2012).

Calls of active or inactive are those of the source. The rule behind the calls is not given here. Bounds are passed on as bounds.

The target in assay [1] is T1, B2 bradykinin receptor (Homo sapiens, UniProt P30411).
T1 sequence (P30411 whole entry): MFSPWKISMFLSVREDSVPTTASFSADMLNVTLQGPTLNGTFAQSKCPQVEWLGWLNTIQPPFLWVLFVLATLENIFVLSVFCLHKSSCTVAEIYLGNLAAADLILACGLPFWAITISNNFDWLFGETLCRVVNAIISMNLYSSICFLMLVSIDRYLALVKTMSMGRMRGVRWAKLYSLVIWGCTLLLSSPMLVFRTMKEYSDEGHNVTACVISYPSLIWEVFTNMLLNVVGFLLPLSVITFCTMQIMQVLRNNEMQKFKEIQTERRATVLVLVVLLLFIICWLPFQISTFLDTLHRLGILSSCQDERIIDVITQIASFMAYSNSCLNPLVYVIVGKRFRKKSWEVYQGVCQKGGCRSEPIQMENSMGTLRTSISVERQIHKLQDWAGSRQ
As to the kind of experiment: Displacement of [3H]-Bradykinin from human bradykinin B2 receptor expressed in CHO cells membrane after 60 mins by scintillation counting. Format: cell membranes. (In general: Displacement assays read how much labelled ligand stays bound in the presence of the test substance.)

Assay [2] has as its target T2, B1 bradykinin receptor (Homo sapiens, UniProt P46663).
T2 sequence (P46663 whole entry): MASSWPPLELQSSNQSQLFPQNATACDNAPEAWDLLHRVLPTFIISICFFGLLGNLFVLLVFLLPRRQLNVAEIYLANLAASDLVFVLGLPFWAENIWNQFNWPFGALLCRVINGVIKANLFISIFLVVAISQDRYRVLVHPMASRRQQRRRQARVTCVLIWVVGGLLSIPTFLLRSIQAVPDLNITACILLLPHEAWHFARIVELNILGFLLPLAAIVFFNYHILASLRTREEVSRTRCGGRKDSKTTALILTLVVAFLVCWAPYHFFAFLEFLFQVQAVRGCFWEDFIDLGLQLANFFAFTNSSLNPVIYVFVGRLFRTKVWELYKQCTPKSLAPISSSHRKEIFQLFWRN
In words: Displacement of [3H][desArg9]Lys-Bradykinin from human bradykinin B1 receptor expressed in CHO cells. Type of assay: cell-based.

The target in assay [3] is T1, B2 bradykinin receptor. As to the kind of experiment: Antagonist activity at human bradykinin B2 receptor expressed in dhfr-deficient CHO cells assessed as inhibition of bradykinin-induced inositol monophosphate accumulation preincubated for 15 mins prior bradykinin induction measured after 40 mins by liquid scintillation spectrometry. Type of assay: functional, cell-based. The settings on record: read-out: pA2 (converted). The procedure, abridged:
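CHOdhfr-/hB2R cells (1.8×10^5/well) plated overnight at 37 °C, labelled 24 h with myo-[3H]inositol (1 uCi/well). Antagonist pre-incubation 15 min, then BK 1×10^-11 to 1×10^-5 M for 40 min at 37 °C in Hepes pH 7.4 buffer with 25 mM LiCl. IP1 radioactivity by liquid scintillation. Agonist curves fitted for EC50; pA2 = log(CR−1) − log[antagonist].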

The test system of assay [4] is Cavia porcellus. In words: Inhibition of bradykinin-induced bronchoconstriction in anesthetized Dunkin-Hartley guinea pig at […], it 5 mins prior bradykinin-induction for every 30 mins up to 210 mins. Type of assay: functional, organism-based. The procedure, abridged:
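Anaesthetized male Dunkin Hartley guinea pigs, 350–400 g. Compound given intratracheally, then repeated iv BK challenges (10 nmol/kg) with bronchoconstriction recorded.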

In the case of `Cc1cc(C)c2cccc(OCc3c(Cl)ccc(S(=O)(=O)NC4(C(=O)N5CCC(CNCCC[N+](C)(C)C)CC5)CCOCC4)c3Cl)c2n1`, the results for the Ki in assay [1] and in assay [2] were 0.158 nM and above 10000 nM, respectively. Besides, the Kb in assay [3] is 2.51 nM.
The like results for `Cc1cc(C)c2cccc(OCc3c(Cl)ccc(S(=O)(=O)NC4(C(=O)N5CCC(CCC[N+](C)(C)C)CC5)CCOCC4)c3Cl)c2n1` were, in that order, 0.501 nM, above 10000 nM and 1.58 nM.
In the case of `Cc1cc(C)c2cccc(OCc3c(Cl)ccc(S(=O)(=O)NC4(C(=O)N5CCN(C(=O)CCCCN)CC5)CCOCC4)c3Cl)c2n1`, the Ki (in general, the equilibrium dissociation constant of an inhibitor or competing ligand from its target) is 0.0794 nM in assay [1] and above 10000 nM in assay [2]. Besides, the Kb in assay [3] is 0.479 nM.
On to `Cc1cc(C)c2cccc(OCc3c(Cl)ccc(S(=O)(=O)NC4(C(=O)N5CCN(C(=O)[C@@H](N)CCC[N+](C)(C)C)CC5)CCOCC4)c3Cl)c2n1` [FASITIBANT], for which, in assay [4], the inhibition entry was “Active”. This molecule showed a Ki in assay [2] above 10000 nM.
In the case of `Cc1cc(C)c2cccc(OCc3c(Cl)ccc(S(=O)(=O)NC4(C(=O)N5CCN(C(=O)[C@@H](N)CCCCNC(=N)N)CC5)CCOCC4)c3Cl)c2n1`, the figures for the Ki in assay [1] and in assay [2] were 0.0631 nM and above 10000 nM, respectively.
`Cc1cc(C)c2cccc(OCc3c(Cl)ccc(S(=O)(=O)NC4(C(=O)N5CCC(CNCC[N+](C)(C)C)CC5)CCOCC4)c3Cl)c2n1`: the results for the Ki in assay [1] and in assay [2] were 0.2 nM and above 10000 nM, respectively. Further, the Kb in assay [3] was 2.51 nM.
The like results for `Cc1cc(C)c2cccc(OCc3c(Cl)ccc(S(=O)(=O)NC4(C(=O)N5CC[N+]6(CC5)CC[N+](C)(C)CC6)CCOCC4)c3Cl)c2n1` were, in that order, 0.251 nM, above 10000 nM and 5.01 nM.
As for `Cc1cc(C)c2cccc(OCc3c(Cl)ccc(S(=O)(=O)NC4(C(=O)N5CC[N+]6(CCCC6)CC5)CCOCC4)c3Cl)c2n1`, the figures for the Ki in assay [1] and in assay [2] were 0.631 nM and above 10000 nM, respectively. The Kb in assay [3] was 3.16 nM.
For `Cc1cc(C)c2cccc(OCc3c(Cl)ccc(S(=O)(=O)NC4(C(=O)N5CCN(C(=O)[C@@H](N)CCCN(C)C)CC5)CCOCC4)c3Cl)c2n1`, the inhibition constant Ki is 0.0501 nM in assay [1] and above 10000 nM in assay [2]. Besides, the Kb in assay [3] was 0.123 nM.
Turning to `Cc1cc(C)c2cccc(OCc3c(Cl)ccc(S(=O)(=O)NC4(C(=O)N5CCC(CNCCCC[N+](C)(C)C)CC5)CCOCC4)c3Cl)c2n1`, the Ki in assay [1] is 0.0501 nM; in assay [2], above 10000 nM. The Kb in assay [3] is 2.51 nM.
With `Cc1cc(C)c2cccc(OCc3c(Cl)ccc(S(=O)(=O)NC4(C(=O)N5CC[N+](C)(CCCCCC[N+](C)(C)C)CC5)CCOCC4)c3Cl)c2n1`, the Ki in assay [1] was 0.0398 nM; in assay [2], above 10000 nM. Besides, in assay [3], the Kb was 3.16 nM.
For the molecule `Cc1cc(C)c2cccc(OCc3c(Cl)ccc(S(=O)(=O)NC4(C(=O)N5CCC(C[N+](C)(C)C)CC5)CCOCC4)c3Cl)c2n1`, the figures for the inhibition constant (Ki) in assay [1] and in assay [2] were 0.398 nM and above 10000 nM, respectively. For the same molecule, in assay [3], the Kb is 5.01 nM.
For `Cc1cc(C)c2cccc(OCc3c(Cl)ccc(S(=O)(=O)NC4(C(=O)N5CCN(C(=O)[C@@H](N)CCCC[N+](C)(C)C)CC5)CCOCC4)c3Cl)c2n1` the same measures were 0.251 nM, above 10000 nM and 0.398 nM.
Consider `Cc1cc(C)c2cccc(OCc3c(Cl)ccc(S(=O)(=O)NC4(C(=O)N5CC[N+](C)(CC[N+](C)(C)C)CC5)CCOCC4)c3Cl)c2n1`, for which the Ki in assay [1] was 0.251 nM; in assay [2], above 10000 nM. In addition, in assay [3], the Kb was 3.16 nM.
With `Cc1cc(C)c2cccc(OCc3c(Cl)ccc(S(=O)(=O)NC4(C(=O)N5CCN(C(=O)[C@@H](N)CCCCN)CC5)CCOCC4)c3Cl)c2n1`, the inhibition constant Ki is 0.1 nM in assay [1] and above 10000 nM in assay [2]. Besides, the Kb in assay [3] is 0.398 nM.
Take `Cc1cc(C)c2cccc(OCc3c(Cl)ccc(S(=O)(=O)NC4(C(=O)N5CCN(CCCCCC[N+](C)(C)C)CC5)CCOCC4)c3Cl)c2n1`: the Ki is 0.0631 nM in assay [1] and above 10000 nM in assay [2]. Also, the Kb in assay [3] was 0.794 nM.
For `Cc1cc(C)c2cccc(OCc3c(Cl)ccc(S(=O)(=O)NC4(C(=O)N5CC[N+](C)(CCC[N+](C)(C)C)CC5)CCOCC4)c3Cl)c2n1` the same measures were 0.1 nM, above 10000 nM and 1 nM.
As for `Cc1cc(C)c2cccc(OCc3c(Cl)ccc(S(=O)(=O)NC4(C(=O)N5CC[N+]6(CCN(C)CC6)CC5)CCOCC4)c3Cl)c2n1`, the Ki in assay [1] was 1 nM; in assay [2] it was above 10000 nM. Further, the Kb in assay [3] is 1.58 nM.
In the case of `Cc1cc(C)c2cccc(OCc3c(Cl)ccc(S(=O)(=O)NC4(C(=O)N5CC[N+](C)(CCCCC[N+](C)(C)C)CC5)CCOCC4)c3Cl)c2n1`, the Ki is 0.0501 nM in assay [1] and above 10000 nM in assay [2]. In addition, the Kb in assay [3] was 2.51 nM.
As to `Cc1cc(C)c2cccc(OCc3c(Cl)ccc(S(=O)(=O)NC4(C(=O)N5CCN(CC[N+](C)(C)C)CC5)CCOCC4)c3Cl)c2n1`, the Ki in assay [1] was 0.794 nM; in assay [2], above 10000 nM.
In the case of `Cc1cc(C)c2cccc(OCc3c(Cl)ccc(S(=O)(=O)NC4(C(=O)N5CCN(C(=O)[C@@H](N)CCCNC(=N)N)CC5)CCOCC4)c3Cl)c2n1`, the Ki was 0.126 nM in assay [1] and above 10000 nM in assay [2].
With `Cc1cc(C)c2cccc(OCc3c(Cl)ccc(S(=O)(=O)NC4(C(=O)N5CCN(C(=O)C[N+](C)(C)C)CC5)CCOCC4)c3Cl)c2n1`, the figures for the Ki in assay [1] and in assay [2] were 0.0794 nM and above 10000 nM, respectively. Moreover, the Kb in assay [3] was 0.794 nM.
Take `Cc1cc(C)c2cccc(OCc3c(Cl)ccc(S(=O)(=O)NC4(C(=O)N5CCN(C(=O)[C@@H](N)CCCCN(C)C)CC5)CCOCC4)c3Cl)c2n1`: the Ki was 0.0631 nM in assay [1] and above 10000 nM in assay [2].
Turning to `Cc1cc(C)c2cccc(OCc3c(Cl)ccc(S(=O)(=O)NC4(C(=O)N5CCN(C(=O)CCCCN(C)C)CC5)CCOCC4)c3Cl)c2n1`, the Ki was 0.1 nM in assay [1] and above 10000 nM in assay [2]. In assay [3], the Kb is 0.437 nM.
In the case of `Cc1cc(C)c2cccc(OCc3c(Cl)ccc(S(=O)(=O)NC4(C(=O)N5CCC(CC[N+](C)(C)C)CC5)CCOCC4)c3Cl)c2n1`, the inhibitory constant (Ki) in assay [1] was 0.794 nM; in assay [2], above 10000 nM. Further, the Kb in assay [3] is 3.98 nM.
For the molecule `Cc1cc(C)c2cccc(OCc3c(Cl)ccc(S(=O)(=O)NC4(C(=O)N5CCN(CCC[N+](C)(C)C)CC5)CCOCC4)c3Cl)c2n1`, the Ki was 0.316 nM in assay [1] and above 10000 nM in assay [2].
Consider `Cc1cc(C)c2cccc(OCc3c(Cl)ccc(S(=O)(=O)NC4(C(=O)N5CC[N+](C)(CCCC[N+](C)(C)C)CC5)CCOCC4)c3Cl)c2n1`, for which the Ki in assay [1] was 0.0794 nM; in assay [2] it was above 10000 nM. The Kb in assay [3] is 2 nM.
As to `Cc1cc(C)c2cccc(OCc3c(Cl)ccc(S(=O)(=O)NC4(C(=O)N5CCN(C(=O)[C@@H](N)CCCN)CC5)CCOCC4)c3Cl)c2n1`, the Ki is 0.0501 nM in assay [1] and above 10000 nM in assay [2]. For the same molecule, in assay [3], the Kb is 0.724 nM.
In the case of `Cc1cc(C)c2cccc(OCc3c(Cl)ccc(S(=O)(=O)NC4(C(=O)N5CCN(C(=O)CCCCCC[N+](C)(C)C)CC5)CCOCC4)c3Cl)c2n1`, the values for the Ki in assay [1] and in assay [2] were 0.2 nM and above 10000 nM, respectively. Moreover, the Kb in assay [3] was 1.26 nM.
With `Cc1cc(C)c2cccc(OCc3c(Cl)ccc(S(=O)(=O)NC4(C(=O)N5CCN(C(=O)CCC[N+](C)(C)C)CC5)CCOCC4)c3Cl)c2n1`, the Ki is 0.126 nM in assay [1] and above 10000 nM in assay [2]. For the same molecule, the Kb in assay [3] was 0.794 nM.
Turning to `Cc1cc(C)c2cccc(OCc3c(Cl)ccc(S(=O)(=O)NC4(C(=O)N5CCN(C(=O)CCCCC[N+](C)(C)C)CC5)CCOCC4)c3Cl)c2n1`, the Ki was 0.126 nM in assay [1] and above 10000 nM in assay [2]. Besides, the Kb in assay [3] is 0.794 nM.
